# Activity calls are given as the source filed them. The rule behind the calls is not given here.
# What was measured:
# [1] = Displacement of [3H]gabapentin from Voltage-dependent calcium channel subunit alpha-2/delta in pig cerebral cortex by scintillation counting; type: tissue-based, Sus scrofa
# [2] = Clearance in rat; type: ADME, organism-based; details: in vivo
# Rattus norvegicus [3] = assay: Anxiolytic activity in po dosed rat water lick conflict model of anxiety assessed as increase in number of shocks received; type: functional
# Procedure, shortened: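 Rat drinking-conflict model with oral dosing across a range of doses. The read-out was the mean number of shock episodes received per rat over 10 min, where a greater number of shocks indicates reduced anxiety. The minimum effective dose was determined, with significance tested against vehicle (P <0.05).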
# Rattus norvegicus [4] = assay: Antiinflammatory activity against carrageenan-induced thermal hyperalgesia in rat assessed as paw withdrawal from heat at 30 mg/kg, po after 2 hrs; type: functional, organism-based; parameters: dose 30 mg/kg
# Procedure, shortened: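 Rats received intraplantar carrageenan in the paw, and inflammation and hyperalgesia developed within 2 h. At that point the compound was given orally. Reversal of thermal hyperalgesia was read as time to paw withdrawal. Significance was tested against vehicle (P <0.05, P <0.01).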
# [5] = Tmax in rat; type: ADME, organism-based; details: in vivo
# [6] = Bioavailability in rat; type: ADME, organism-based; details: in vivo
# Rattus norvegicus [7] = assay: Sedative activity in rat at > 100 mg/kg, po; type: organism-based; parameters: dose 100 mg/kg, route oral; details: in vivo
# [8] = Lipophilicity, log D at pH 7.4; type: physicochemical; details: buffer
# Rattus norvegicus [9] = assay: Sedative activity in rat water lick conflict model of anxiety at 100 mg/kg, po; type: organism-based; parameters: dose 100 mg/kg, route oral; details: in vivo
# [10] = Elimination half life in rat; type: ADME, organism-based; details: in vivo, read-out: beta t1/2 (converted)
smiles,measurement,setting,value
CC[C@@H]1C[C@](CN)(CC(=O)O)C[C@@H]1CC,IC50,[1],4200 nM
C[C@@H]1CC(CN)(CC(=O)O)C[C@H]1C,IC50,[1],882 nM
C[C@@H]1C[C@](CN)(CC(=O)O)C[C@@H]1C,IC50,[1],153 nM
C[C@@H]1C[C@@](CN)(CC(=O)O)C[C@@H]1C,IC50,[1],107 nM
C[C@@H]1CC[C@@](CN)(CC(=O)O)C1,IC50,[1],71 nM
C[C@@H]1CC[C@](CN)(CC(=O)O)C1,IC50,[1],30 nM
CCC[C@H]1CC(CN)(CC(=O)O)C[C@@H]1C (mixture of isomers),IC50,[1],21 nM
CC[C@H]1CC(CN)(CC(=O)O)C[C@@H]1CC (racemic),IC50,[1],1100 nM
C[C@H]1CC(CN)(CC(=O)O)C[C@@H]1C (relative stereo) [ATAGABALIN],clearance,[2],4 mL/min/kg
same,Activity,Rattus norvegicus [3],Dose-dependent effect
same,minimal effective dose,Rattus norvegicus [3]; read-out: MED,10 mg/kg
same,Activity,Rattus norvegicus [4],Active
same,Tmax,[5],1.2 h
same,IC50,[1],22 nM
same,bioavailability,[6],87%
same,Activity,Rattus norvegicus [7],Toxic
same,logD,[8],-1
same,Activity,Rattus norvegicus [9],Toxic
same,half-life,[10],2.4 h
